In this data set the test system is MS2 coat protein. The data set is described as follows: apparent Kd, MS2 coat protein; higher = weaker binding; RNA-MaP array; FMN 200 µM where present. In outline: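 In 100 mM Tris-HCl pH 7.5, 80 mM KCl, 4 mM MgCl2, BSA, DTT, yeast tRNA and Tween-20, SNAP-549-labelled MS2 coat protein was titrated from 0.7 or 1.5 nM, doubling to 3 µM, over designs transcribed by stalled E. coli RNA polymerase on Illumina sequencing-chip clusters. This was done first without ligand, then with ligand held constant. After green signal was normalised to red-channel RNA signal and control-cluster median Fmax, the apparent Kd was taken as the median of filtered per-cluster binding-curve fits.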

Where [1] appears, read: designed as: OFF switch for flavin mononucleotide, no ligand.
Setting [2] is: ligand present: flavin mononucleotide, designed as: OFF switch for flavin mononucleotide.
The mark [3] stands for this setting: designed as: ON switch for flavin mononucleotide, no ligand.
[4] abbreviates: ligand present: flavin mononucleotide, designed as: ON switch for flavin mononucleotide.

48 sequences from the EternaBench riboswitch data can be followed below.

In general, apparent Kd refers to the concentration giving half-maximal binding under the conditions of the assay.

On to “CGCAGCGCAGGAUAUACAUGAGGAUCACCCAUGUACUGGCUCGGCACAGGGUCUCAAGGUAGAAGGGUGCAAAU”, for which the “apparent Kd” value by setting is: under setting [1], 22.6 nM; under setting [2], 23.1 nM.

On to “GCACUUCGGCAGAAGGGACUAUGGGUAUGGUAGUCAGGAUAUGCAGGGUGGGCGUUUCACAUGAGGAUCACCCAUGUAGGACCA”, for which the “apparent Kd” value turned out to be 15.1 nM under setting [3] and 8.52 nM under setting [4].

In the case of “GGCGGGCACACUGGCCGCUGAAGGAGAAGGCAGUGCACAUGAGGAUCACCCAUGUCGCGUGUGCCUGAGGAUAUCCGUAAAACG”, the “apparent Kd” value was 9.38 nM under setting [1] and 71.4 nM under setting [2].

For the sequence “UCAGUCAUGUAAGGAUAUGCAGCCGUUUCGGCUGCAGAAGGUACUAUAAUUACAUGAGGAUCACCCAUGUUAUAAAAUUUAUAU”, the “apparent Kd” value under setting [3] stood at 52.5 nM and the “apparent Kd” value under setting [4] was 19.9 nM.

Consider “UUUUUUUGCUGAGGAUAUAGCGCGCGUUUUGCGCUAGAAGGCAGACAUGUGGUUCACCCAUGUACAUGAGGAUCACCCAUGUUA”, for which the “apparent Kd” value is, setting by setting: under setting [3], 552 nM; under setting [4], 301 nM.

Take “GGUUGGUAUGAUUGGGUAUGAUACAUGAGGAUCACCCAUGUGCAGGAUAUGUUACACUCACGAUGAUAGAAGGGUAGGGUUUGA”: the “apparent Kd” value is, setting by setting: under setting [1], 305 nM; under setting [2], 270 nM.

With “ACACAGCGAGGAUAUACAUGAGGAUCACCCAUGUGGUGGCGGUUACGGUAGGACUAGUGUAGAAGGUGCCGUGG”, the “apparent Kd” value runs as follows: under setting [1], 480 nM; under setting [2], 414 nM.

For the sequence “GUGGUUGUCGUAGGAUAUGUAGGAUAUUCCUACAUGAGGAUCACCCAUGUUCGCAUGGAAGAAGGACAGAAGGACGAUGACCAC”, the “apparent Kd” value reads like this: under setting [3], 1250 nM; under setting [4], 10.2 nM.

In the case of “ACUUAUGAAGGAUAUACUAGCGACAUGCGCUCAACACGCGCACAUGAGGAUCACCCAUGUAGAAGGUCAAACAU”, the “apparent Kd” value under setting [1] came to 23.1 nM and the “apparent Kd” value under setting [2] was 22.1 nM.

As for “CAGCAAAAGUAGAAGGCAGUACUGAUUCAGUACUGAGGAUAUACAUGAGGAUCACCCAUGUAUUCCAGCUGAAUAAUAAAAUAU”, the “apparent Kd” value amounted to 5.43 nM under setting [1] and 5.63 nM under setting [2].

For the sequence “GGAGCUCCAGCGCAGGAUAUCGACCCAGGGACAUGAGGAUCACCCAUGUUCCAAAAAAAAUGGGUCGAGAAGGGCGUUGGAGAGCC”, the “apparent Kd” value by setting is: under setting [3], 12.6 nM; under setting [4], 9.62 nM.

Turning to “UUGUGCUUAGAGAAGGUUCAAACUACAUAUUGCGCACAUGAGGAUCACCCAUGUUGGUGAAUAAGAAAGGAUAUUUGACUGUGC”, the “apparent Kd” value by setting is: under setting [1], 487 nM; under setting [2], 360 nM.

As to “AAUAACAGAGGAUAUACUGUUUUAUGUGUUUAUUAUUUUGAACAUGAGGAUCACCCAUGUAGAAGGCUGAAUGA”, the “apparent Kd” value is 32.7 nM under setting [1] and 31.5 nM under setting [2].

For “AUGCUAUACGAAGGAUAUGGUUACAUGAGGAUCACCCAUGUUAUGAUUGGUUACUUGUUUAGUUUCCAGAAGGUCGUAUAUUUA”, the “apparent Kd” value is 51 nM under setting [1] and 235 nM under setting [2].

As for “UAAUAAUAAUAAUAAUGGACGAUACAUGAGGAUCACCCAUGUAAGGAUAUGCAGUGGAAUACACUGCAGAAGGUACAUACGUCC”, the “apparent Kd” value is, setting by setting: under setting [1], 15.7 nM; under setting [2], 23 nM.

For the sequence “UUUUAACAUGAGGAUCACCCAUGUCGUUCAAAUCAAGGAUAUCAGGCGUGUGCACACGCCUGAGAAGGUGAAUCUC”, the “apparent Kd” value by setting is: under setting [3], 135 nM; under setting [4], 320 nM.

On to “CGUCUGUCAGGAUAUAGUUACGUAGACAUGAGGAUCACCCAUGUGACGUGGGACUAGUGACUAGAAGGGACGAACG”, for which the “apparent Kd” value reads like this: under setting [1], 22.3 nM; under setting [2], 52.5 nM.

Consider “CGAUAUAUGAAGGGCGAAAGCCCACAUGAGGAUCACCCAUGUAGAAGGCGGGCCGCAACGCGGCCCGAGGAUAUAUAAUAUACA”, for which the “apparent Kd” value under setting [2] came to 9.15 nM.

Consider “AGUUACAUACUCAACAUGAGGAUCACCCAUGUACUCUCUUGUAAGGAUAUACAUUCGUAUUGAUAGUAGAAGGUACUAAUUAUG”, for which the “apparent Kd” value by setting is: under setting [3], 50.9 nM; under setting [4], 51.5 nM.

With “AUGCCUUAUGUAGGAUAUGCAUAGCAUUGCUAUGCAGAAGGACAUGAGGAUCACCCAUGUAUGUAUUCCAUACAUAUCUGGCAU”, the “apparent Kd” value runs as follows: under setting [1], 29.5 nM; under setting [2], 343 nM.

In the case of “UUGGACGUCGUAGGAUAUGUAGGAUAUUCCCACAUGAGGAUCACCCAUGUUGACAUGGAAGAAGGACAGAAGGACGAUGUCCAU”, the “apparent Kd” value was 4.05 nM under setting [3] and 3.47 nM under setting [4].

Consider “UAAUCGUUGCAGAAGGUUAUUAUUAUAACGUGACACUUAACAUGAGGAUCACCCAUGUUUUUUAUGAAGGAUAUGCAACGGUAG”, for which the “apparent Kd” value by setting is: under setting [1], 7.07 nM; under setting [2], 7.29 nM.

Regarding “ACCGGGUGUCACGUAUUACCGACAUGAGGAUCACCCAUGUAGGAGGAUAUGCAGACCGACAUAAAGCAGAAGGCCUACGUUUUC”, the “apparent Kd” value by setting is: under setting [1], 6.72 nM; under setting [2], 35.8 nM.

On to “AAUGUGUGUCGAGGAUAUAUAACAUGACAACAAACACAUACAUGAGGAUCACCCAUGUCCCAUGUAUAGAAGGCGAUAUAUAUA”, for which the “apparent Kd” value reads like this: under setting [3], 310 nM; under setting [4], 1120 nM.

Regarding “AUUGUUUAUGUAGGAUAUGCGAGGCGAGCCUAAGCAGAAGGACAUGAGGAUCACCCAUGUAUUGCGGUCUGCGUUCAGAUCGCU”, the “apparent Kd” value under setting [1] stood at 30.5 nM and the “apparent Kd” value under setting [2] was found to be 127 nM.

Turning to “AUAAUGUAAGGAUAUCAGUCGACUAGCUGCGGCUAGUCGACUGAGAAGGUACAUGAGGAUCACCCAUGUGUUUC”, the “apparent Kd” value came out at 40.9 nM under setting [1] and 183 nM under setting [2].

As for “UAUAAAACAUAGGAUAUCGAAAUUAUCAUUUAACGAGAAGGAUGAACAUGAGGAUCACCCAUGUGGUAUCAUGG”, the “apparent Kd” value under setting [1] came to 392 nM and the “apparent Kd” value under setting [2] turned out to be 518 nM.

With “GGAGCCGGCCUAGGAUAUUUCAUAACAAAACAUGAGGAUCACCCAUGUAGGCCAGAAGGCCUUGGGAAGAAGGAGGUCGGCUCC”, the “apparent Kd” value by setting is: under setting [3], 29.6 nM; under setting [4], 11.7 nM.

Consider “CAUUAAUUCAUUAUAGUAAUUAUACAGGAUAUGUAACAUGAGGAUCACCCAUGUAUUCUUGGUUAACAGAAGGGUAUUACUUGU”, for which the “apparent Kd” value by setting is: under setting [1], 17.5 nM; under setting [2], 27.6 nM.

For “GCGUUGAACGAGAAGGCCAAUACAUGAGGAUCACCCAUGUUAAGAUGUUUUGGAGGAUAUCGAUCGUCGUCUCAUGAGCAACGC”, the “apparent Kd” value is 5.3 nM under setting [1] and 6.24 nM under setting [2].

In the case of “ACCAUUUACUAAUUGUCUAUACAUGAGGAUCACCCAUGUUAUGAGGAUAUCAUCGUGAAACACGAUGAGAAGGCAUAGCAUUCG”, the “apparent Kd” value under setting [1] worked out at 64.5 nM and the “apparent Kd” value under setting [2] was 213 nM.

In the case of “GGGAAGUGCCAGAAGGCUCCCGGAUUCCUAGGGAGAGGAUAUGGCACAUGAGGAUCACCCAUGUGGUAGAUCUGUUUCGAAGUG”, the “apparent Kd” value is, setting by setting: under setting [1], 30.4 nM; under setting [2], 16.9 nM.

As to “ACAUGUUUUGUAGGAUAUCACUUGUUAUGUUAUAUAUUUGUUAUAAUCUAUUGAGAAGGACAUUUACAUGAGGAUCACCCAUGU”, the “apparent Kd” value under setting [1] turned out to be 8.83 nM and the “apparent Kd” value under setting [2] was 7.08 nM.

Regarding “UUAUACAUUCGAGGAUAUCGGUGAGAAAUCUUUCGAGAAGGCGAUUCAUGAUUUAUUAUCCUGGACAUGAGGAUCACCCAUGUA”, the “apparent Kd” value is, setting by setting: under setting [3], 79.8 nM; under setting [4], 60.9 nM.

For “AACAGUAUAGGAUAUACAUGAGGAUCACCCAUGUGAGAAUUAAGUGGCGUACCACUAAGUAGAAGGAUACUGGA”, the “apparent Kd” value by setting is: under setting [1], 50.8 nM; under setting [2], 222 nM.

Regarding “CACGCCUAGGAGAAGGGCCCACUAUAGGGUAAAUGCUGUUCUCACAUGAGGAUCACCCAUGUGCGGCAGGAUAUCCACGCGUAA”, the “apparent Kd” value reads like this: under setting [1], 7.28 nM; under setting [2], 34.6 nM.

With “AAGUAGUGUGUGAGGAUAUUGGUGGAAUGACAUAUUAAGAAGGCACAUGAGGAUCACCCAUGUGGGAUGUCACG”, the “apparent Kd” value by setting is: under setting [1], 12.6 nM; under setting [2], 12.6 nM.

In the case of “CUCUUGUAAGGAUAUCACCACACAAAAAAAAAAAAGUGUGGUGAGAAGGUACAUGAGGAUCACCCAUGUACUAA”, the “apparent Kd” value runs as follows: under setting [1], 23 nM; under setting [2], 22.5 nM.

For the sequence “CCUCCCUGAGGAUAUCCACCCUCAUACAUGAGGAUCACCCAUGUUCAUCCGUGGCUACCCGGAGAAGGCAGCUCUC”, the “apparent Kd” value by setting is: under setting [1], 44.9 nM; under setting [2], 41.8 nM.

In the case of “AUUAUAUAGAGAGGAUAUAGAAUAUUAUUUUAACAUGAGGAUCACCCAUGUAACCUUAUGUGUAGCUAGAAGGCUCAUUUAUUA”, the “apparent Kd” value reads like this: under setting [1], 42.2 nM; under setting [2], 74.2 nM.

For “UCGCGAUGAGGAUAUACAUAGAAAUAGAUUCAUGUAAAACUACAUGAGGAUCACCCAUGUAGAAGGCAUUGCGU”, the “apparent Kd” value came out at 23 nM under setting [1] and 128 nM under setting [2].

For the sequence “AAUUCUAGGGUCAGCCUUAACACAUGAGGAUCACCCAUGUACAGAAGGCGAAGCAAAUGGACACUCGAGGAUAUGUACACUCCG”, the “apparent Kd” value turned out to be 6.22 nM under setting [1] and 8.01 nM under setting [2].

With “CAUACACAUGAGGAUCACCCAUGUGAGGAUAUGCGUACGUUGUCCGUAGGCGACGUGCGCAGAAGGCGCGUGUU”, the “apparent Kd” value worked out at 56.9 nM under setting [1] and 48.3 nM under setting [2].

For “GGAAAUUAGCAAGGAUAUCGGCUCACUAUUACUUUAUGCCCUAGGACAUGAGGAUCACCCAUGUACGAGAAGGUGCUAACUACA”, the “apparent Kd” value turned out to be 28.5 nM under setting [1] and 31.1 nM under setting [2].

Take “ACAUGAGGAUCACCCAUGUAUUUGUAGGAUAUACACAAUUAUUUAUUACUCUAAUUAAUAUGUUUGUAGAAGGACACUGCAUGA”: the “apparent Kd” value under setting [1] was found to be 11.5 nM and the “apparent Kd” value under setting [2] came to 11.9 nM.

“ACAUACAUUCGAGGAUAUCGGUGAUUAAUUUUACGAGAAGGCGAUAUAAGAUAUAAUAUUUUAGACAUGAGGAUCACCCAUGUA”: the “apparent Kd” value under setting [3] worked out at 25.5 nM and the “apparent Kd” value under setting [4] worked out at 22.9 nM.

Consider “AAAACAUGAGGAUCACCCAUGUAAAGAUCACUUAAUAGUUGUGAGGAUAUACGAUUUUAAAGCUAGUAGAAGGCACUGGGUACA”, for which the “apparent Kd” value stood at 28.1 nM under setting [3] and 36.1 nM under setting [4].

Turning to “CGUCGAUACCAGAAGGACAUGAGGAUCACCCAUGUAGGAUAUGGGUGACCGGGAUAGUGGACACAGCGCCCGGGCACAUGCGAC”, the “apparent Kd” value was 13.6 nM under setting [3] and 8.19 nM under setting [4].
